In ChEMBL document CHEMBL1158617, “New estrogenic compounds isolated from Broussonetia kazinoki” (Bioorg Med Chem Lett, 2010):
pEC50, pIC50: −log10 of the molar value. Activity calls are given as the source filed them. The calls are words filed in the database; no cut-off is given here.

Legend:
[1] = tested on: MCF7; assay: Up-regulation of progesterone receptor gene expression in human MCF7 cells at 10 uM after 24 hrs by RT-PCR analysis; type: functional, cell-based
Outline: (§1)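 MCF-7 cells were treated 24 h with compounds at 10 µM. Steady-state mRNA levels were quantified by qPCR, with constitutive human β-actin mRNA as internal control, relative to untreated control.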

[2] = tested on: MCF7; assay: Up-regulation of pS2 gene expression in human MCF7 cells at 10 uM after 24 hrs by RT-PCR analysis; type: functional, cell-based; outline: as §1
[3] = tested on: MCF7; assay: Down-regulation of ERalpha mRNA expression in human MCF7 cells at 10 uM after 24 hrs by RT-PCR analysis; type: functional, cell-based; outline: as §1
[4] = tested on: MCF7; assay: Down-regulation of ERalpha mRNA expression in human MCF7 cells at 10 uM after 24 hrs by SDS PAGE and immunoblot analysis; type: functional, cell-based; conditions: in the assay text read “protein” for “mRNA”
Outline: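 MCF-7 cells were treated 24 h with 10 µM compounds, with 10 nM E2 as reference. Total protein extracts were run on SDS–PAGE and immunoblotted with anti-ER-α and anti-β-actin antibodies. ER-α protein was compared with control.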

[5] = molecular target: T1, Estrogen receptor beta (Homo sapiens, UniProt Q92731); assay: Transactivation of human recombinant ERbeta expressed in african green monkey CV1 cells co-expressing ERE-Luc after 24 hrs by luciferase reporter gene assay; type: cell-based, CV-1
Outline: (§2)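 CV-1 cells were transfected with an ERE-Luc reporter plus a hER-α or hER-β expression vector. Cells were incubated 24 h with compounds, then lysed, and luciferase expression was measured. Data are mean ± SD (n = 3), and EC50 comes from the dose-response.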

[6] = molecular target: T2, Estrogen receptor (Homo sapiens) (UniProt P03372); assay: Transactivation of human recombinant ERalpha expressed in african green monkey CV1 cells co-expressing ERE-Luc after 24 hrs by luciferase reporter gene assay in presence of ER antagonist ICI 182780; type: functional, cell-based; conditions: CV-1
T2 sequence (whole entry): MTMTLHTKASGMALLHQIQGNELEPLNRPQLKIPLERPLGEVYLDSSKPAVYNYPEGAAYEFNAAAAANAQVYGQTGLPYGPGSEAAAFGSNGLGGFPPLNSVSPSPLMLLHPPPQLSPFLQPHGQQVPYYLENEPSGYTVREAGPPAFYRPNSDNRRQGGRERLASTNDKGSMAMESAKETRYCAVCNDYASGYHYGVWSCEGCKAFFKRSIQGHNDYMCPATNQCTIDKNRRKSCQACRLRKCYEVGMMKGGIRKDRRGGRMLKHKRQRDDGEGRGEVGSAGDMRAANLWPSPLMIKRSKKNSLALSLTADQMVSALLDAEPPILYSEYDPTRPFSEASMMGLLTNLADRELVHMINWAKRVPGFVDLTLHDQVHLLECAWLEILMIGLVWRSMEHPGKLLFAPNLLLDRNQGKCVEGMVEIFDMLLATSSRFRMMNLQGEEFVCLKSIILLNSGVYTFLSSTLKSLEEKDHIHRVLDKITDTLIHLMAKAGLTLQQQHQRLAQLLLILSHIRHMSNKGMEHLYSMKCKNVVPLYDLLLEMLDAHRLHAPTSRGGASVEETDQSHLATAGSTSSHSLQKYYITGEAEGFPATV

[7] = molecular target: T3, Estrogen receptor (Homo sapiens, UniProt P03372); assay: Transactivation of human recombinant ERalpha expressed in african green monkey CV1 cells co-expressing ERE-Luc after 24 hrs by luciferase reporter gene assay; type: cell-based, CV-1; outline: as §2
T3 sequence (P03372 whole entry): T2 sequence (whole entry)

[8] = molecular target: T3, Estrogen receptor; assay: Displacement of [3H]17-beta-estradiol from human recombinant full length ERalpha
Outline: (§3)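 Competitive ligand-binding assay with recombinant human ER-α or ER-β. Test compounds displace the labelled estrogen ligand, and IC50 is derived from the displacement curves.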

[9] = molecular target: T1, Estrogen receptor beta; assay: Displacement of [3H]17-beta-estradiol from human recombinant full length ERbeta; outline: as §3
[10] = molecular target: T2, Estrogen receptor (Homo sapiens); assay: Displacement of [3H]17-beta-estradiol from human recombinant full length ERalpha relative to estradiol
Outline: (§4)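 Relative binding affinity is taken from the competitive binding IC50s against recombinant human ER-α or ER-β. RBA = 100 × IC50(E2)/IC50(compound).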

[11] = molecular target: T1, Estrogen receptor beta; assay: Displacement of [3H]17-beta-estradiol from human recombinant full length ERbeta relative to estradiol; outline: as §4
[12] = organism: Homo sapiens; assay: Selectivity ratio of IC50 for human recombinant full length ERbeta to IC50 for human recombinant full length ERalpha

T1 sequence (Q92731 whole entry): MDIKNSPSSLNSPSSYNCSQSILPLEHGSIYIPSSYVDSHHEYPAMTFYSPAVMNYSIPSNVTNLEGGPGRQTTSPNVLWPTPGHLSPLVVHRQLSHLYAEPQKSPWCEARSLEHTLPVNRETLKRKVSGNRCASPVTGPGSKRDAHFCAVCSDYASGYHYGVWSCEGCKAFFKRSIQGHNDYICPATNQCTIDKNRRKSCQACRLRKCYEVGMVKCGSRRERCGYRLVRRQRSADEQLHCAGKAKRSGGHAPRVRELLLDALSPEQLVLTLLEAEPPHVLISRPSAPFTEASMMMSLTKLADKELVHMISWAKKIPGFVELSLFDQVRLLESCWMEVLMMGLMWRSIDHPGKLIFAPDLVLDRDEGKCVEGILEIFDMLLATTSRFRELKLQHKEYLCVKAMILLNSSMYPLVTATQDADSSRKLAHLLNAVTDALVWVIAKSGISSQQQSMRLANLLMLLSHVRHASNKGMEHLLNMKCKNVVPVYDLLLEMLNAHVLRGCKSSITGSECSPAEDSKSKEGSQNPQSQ

| Structure (SMILES) | Activity [1] | Activity [2] | Activity [3] | Activity [4] | EC50 ([5]; cv-1) | pEC50 ([5]; read-out: EC50) | Activity [6] | EC50 ([7]; cv-1) | pEC50 ([7]; read-out: EC50) | pIC50 [8] | pIC50 [9] | RBA [10] | RBA [11] | Ratio IC50 [12] |
| --- | --- | --- | --- | --- | --- | --- | --- | --- | --- | --- | --- | --- | --- | --- |
| COc1ccc(CCCc2ccc(O)cc2)c(O)c1 [BROUSSONIN A] | Active | Active | Active | Active | Dose-dependent effect | 6.28 | inactive | Dose-dependent effect | 5.80 | 5.09 | 5.74 | 0.069% | 0.394% | 5.71 |
| Oc1ccc([C@H]2CCc3ccc(O)cc3O2)cc1 [TUPICHINOL C] | Active | Active | Active | Active |  |  |  |  |  | 4.58 | 4.83 | 0.021% | 0.048% | 2.29 |
| CC(C)=CCc1c([C@H]2CCc3ccc(O)cc3O2)cc(O)c(O)c1CC=C(C)C | Active | Active | Active | Active |  |  |  |  |  | 3.82 | 4.02 | 0.004% | 0.007% | 1.75 |
| CC(C)=CCc1c([C@H]2CCc3ccc(O)cc3O2)ccc(O)c1O [KAZINOL U] | Active | Active | Active | Active |  |  |  |  |  | 4.24 | 4.38 | 0.01% | 0.017% | 1.7 |
